Test results reported in ChEMBL document CHEMBL1145341, “Synthesis and biological evaluation of bisindenoisoquinolines as topoisomerase I inhibitors” (2006).
Active and inactive are the calls of the source. The rule behind the calls is not given here.

What was measured:
[1] = system: UACC-62; test: Antiproliferative activity against human UACC62 cell line; format: functional
[2] = system: MDA-MB-435; test: Antiproliferative activity against human MDA-MB-435 cell line; format: functional
[3] = system: DU-145; test: Antiproliferative activity against human DU145 cell line; format: functional
[4] = system: OVCAR-3; test: Antiproliferative activity against human OVCAR-3 cell line; format: functional
[5] = system: HCT-116; test: Antiproliferative activity against human HCT116 cell line; format: functional
[6] = system: SF-539; test: Antiproliferative activity against human SF539 cell line; format: functional
[7] = system: HOP-62; test: Antiproliferative activity against human HOP62 cell line; format: functional
[8] = system: SN12C; test: Antiproliferative activity against human SN12C cell line; format: functional
[9] = system: Panel (12 tumour cell lines); test: Net cell kill in ip dosed mouse implanted with 12 human tumor cell lines; format: functional, organism-based
[10] = target: T1, DNA topoisomerase 1 (Homo sapiens) (UniProt P11387); test: Inhibition of human recombinant Top1-mediated DNA cleavage upto 10 uM
T1 sequence (whole entry): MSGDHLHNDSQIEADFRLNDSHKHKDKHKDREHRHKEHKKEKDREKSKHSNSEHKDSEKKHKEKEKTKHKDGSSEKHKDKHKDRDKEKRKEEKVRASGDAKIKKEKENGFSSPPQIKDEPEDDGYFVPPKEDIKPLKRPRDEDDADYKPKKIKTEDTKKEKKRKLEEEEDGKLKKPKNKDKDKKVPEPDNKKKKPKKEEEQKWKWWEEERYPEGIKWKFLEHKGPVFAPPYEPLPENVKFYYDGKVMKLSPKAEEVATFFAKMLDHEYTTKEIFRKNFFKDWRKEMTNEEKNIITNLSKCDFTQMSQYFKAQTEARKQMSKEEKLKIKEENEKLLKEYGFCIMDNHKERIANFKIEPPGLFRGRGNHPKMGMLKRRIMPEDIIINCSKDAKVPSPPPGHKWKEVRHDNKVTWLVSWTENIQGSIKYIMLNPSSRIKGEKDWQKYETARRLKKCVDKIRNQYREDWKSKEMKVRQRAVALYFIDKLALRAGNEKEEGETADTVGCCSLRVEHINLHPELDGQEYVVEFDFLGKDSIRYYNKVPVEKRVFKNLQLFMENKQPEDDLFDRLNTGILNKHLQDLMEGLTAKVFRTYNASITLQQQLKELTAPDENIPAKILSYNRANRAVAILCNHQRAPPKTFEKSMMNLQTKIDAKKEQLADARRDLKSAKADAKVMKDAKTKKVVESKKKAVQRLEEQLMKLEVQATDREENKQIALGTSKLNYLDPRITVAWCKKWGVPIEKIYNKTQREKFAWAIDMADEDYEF
Method in brief: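 Baculovirus-purified human recombinant Top1. Substrate: 161 bp PvuII/HindIII fragment of pBluescript SK(-), 3′-end labeled with [α-32P]-dGTP by Klenow fill-in, about 50 000 dpm per reaction. Compounds up to 10 µM, 22 °C for 30 min; stopped with 0.5% SDS (final). Denaturing 16% polyacrylamide/7 M urea gels, phosphorimaging. Cleavage scored semiquantitatively (+ to ++++) against a reference indenoisoquinoline and 1 µM camptothecin.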

Row | Compound | GI50 [1] [µM] | GI50 [2] [µM] | GI50 [3] [µM] | GI50 [4] [µM] | GI50 [5] [µM] | GI50 [6] [µM] | GI50 [7] [µM] | GI50 [8] [µM] | Activity [9] | Activity [10]
1 | O=C1c2ccccc2-c2c1c1ccccc1c(=O)n2CCCNCCn1c2c(c3ccccc3c1=O)C(=O)c1ccccc1-2 | 5.01 | 2.24 | 1.91 | 8.91 | 1.05 | 14.5 | 0.977 | 11 |  | 
2 | COc1cc2c3c(n(CCNCCCNCCn4c5c(c6cc(OC)c(OC)cc6c4=O)C(=O)c4ccccc4-5)c(=O)c2cc1OC)-c1ccccc1C3=O | 1.23 | 0.813 | 0.209 | 0.269 | 0.045 | 0.17 | 0.068 | 0.028 |  | 
3 | CC(C)(C)OC(=O)N(CCCCN(CCCn1c2c(c3ccccc3c1=O)C(=O)c1ccccc1-2)C(=O)OC(C)(C)C)CCCn1c2c(c3ccccc3c1=O)C(=O)c1ccccc1-2 | 93.3 | 69.2 | 47.9 | 69.2 | 1.91 | 8.13 | 11 | 36.3 |  | 
4 | CC(C)(C)OC(=O)N(CCCn1c2c(c3ccccc3c1=O)C(=O)c1ccccc1-2)CCN(CCCn1c2c(c3ccccc3c1=O)C(=O)c1ccccc1-2)C(=O)OC(C)(C)C | 45.7 | > 50.1 | > 50.1 | 13.2 | 14.1 | > 50.1 | 20 | 39.8 |  | 
5 | O=C1c2ccccc2-c2c1c1ccccc1c(=O)n2CCNCCNCCn1c2c(c3ccccc3c1=O)C(=O)c1ccccc1-2 | 0.331 | 1.66 | 0.182 | 1.66 | 0.029 |  | 0.032 | 0.178 |  | 
6 | O=C1c2ccccc2-c2c1c1ccccc1c(=O)n2CCCCNCCCn1c2c(c3ccccc3c1=O)C(=O)c1ccccc1-2 | 0.513 | 0.562 | 0.288 | 0.372 | 0.056 |  | 0.028 | 0.132 |  | 
7 | O=C1c2ccccc2-c2c1c1ccccc1c(=O)n2CCCNCCCCNCCCn1c2c(c3ccccc3c1=O)C(=O)c1ccccc1-2 | 0.562 | 0.676 | 0.234 | 0.135 | < 0.005 | 0.251 | 0.525 | < 0.005 | inactive | Active
8 | CC(C)(C)OC(=O)N(CCCN(CCn1c2c(c3ccccc3c1=O)C(=O)c1ccccc1-2)C(=O)OC(C)(C)C)CCn1c2c(c3ccccc3c1=O)C(=O)c1ccccc1-2 | > 50.1 | > 50.1 | > 50.1 | 21.4 | 22.9 | > 50.1 | 22.4 | > 50.1 |  | 
9 | O=C1c2ccccc2-c2c1c1ccccc1c(=O)n2CCNCCNCCNCCNCCn1c2c(c3ccccc3c1=O)C(=O)c1ccccc1-2 |  | 0.126 | 0.085 | 0.032 | 0.2 | 0.012 | 0.977 |  |  | 
10 | CC(=O)O[C@H]1C(=O)[C@@]2(C)[C@H]([C@H](OC(=O)c3ccccc3)[C@]3(O)C[C@H](OC(=O)[C@H](O)[C@@H](NC(=O)c4ccccc4)c4ccccc4)C(C)=C1C3(C)C)[C@]1(OC(C)=O)CO[C@@H]1C[C@@H]2O |  |  |  |  |  |  |  |  | Active | 
11 | NCCCn1c2c(c3ccccc3c1=O)C(=O)c1ccccc1-2 | 0.26 | 0.78 | 0.22 | 1.38 | 0.18 | 0.25 | 0.2 | 0.16 |  | 
12 | O=C1c2ccccc2-c2c1c1ccccc1c(=O)n2CCCN1CCN(CCCn2c3c(c4ccccc4c2=O)C(=O)c2ccccc2-3)CC1 | > 100 | > 100 | 24 | > 100 | 35.5 | > 100 | 12.9 | 15.5 |  | 
13 | O=C1c2ccccc2-c2c1c1ccccc1c(=O)n2CCCNCCNCCCn1c2c(c3ccccc3c1=O)C(=O)c1ccccc1-2 | 0.052 | 0.933 | < 0.01 | 1.02 | < 0.01 |  | < 0.01 | < 0.01 |  | Active
14 | O=C1c2ccccc2-c2c1c1ccccc1c(=O)n2CCCNCCCn1c2c(c3ccccc3c1=O)C(=O)c1ccccc1-2 | 6.61 | 8.91 | 1 | 2.95 | 0.55 | 3.63 | 0.794 | 1.55 |  | 
15 | CN(CCCn1c2c(c3ccccc3c1=O)C(=O)c1ccccc1-2)CCCn1c2c(c3ccccc3c1=O)C(=O)c1ccccc1-2 | 2 | 1.55 |  | 1.2 |  | 1.12 |  | 0.589 |  | 
16 | O=C1c2ccccc2-c2c1c1ccccc1c(=O)n2CCNCCNCCNCCn1c2c(c3ccccc3c1=O)C(=O)c1ccccc1-2 | 0.269 | 1 | 0.331 | 1.15 | 0.112 | 0.275 | 0.048 | 0.017 | inactive | Active
17 | COc1cc2c3c(n(CCCNCCCNCCCN)c(=O)c2cc1OC)-c1cc2c(cc1C3=O)OCO2 | 44 | 68 | > 100 | 0.88 | 43 | > 100 |  | 33 |  | 
18 | COc1cc2c3c(n(CCCNCCCNCCCn4c5c(c6cc(OC)c(OC)cc6c4=O)C(=O)c4ccccc4-5)c(=O)c2cc1OC)-c1ccccc1C3=O | 4.27 | 3.98 | 19.5 | 9.55 | 0.331 | 4.17 | 1.51 | 0.24 |  | 
19 | O=C1c2ccccc2-c2c1c1ccccc1c(=O)n2CCNCCCNCCn1c2c(c3ccccc3c1=O)C(=O)c1ccccc1-2 | 0.182 | 0.024 | 0.079 | 0.093 | < 0.005 | 0.155 | 0.339 | < 0.005 | inactive | Active
20 | CC[C@@]1(O)C(=O)OCc2c1cc1n(c2=O)Cc2cc3ccccc3nc2-1 [CAMPTOTHECIN] | 0.01 | 0.04 | 0.01 |  | 0.03 | 0.01 | 0.01 | 0.02 |  | 
21 | O=C1c2ccccc2-c2c1c1ccccc1c(=O)n2CCCNCCCNCCCn1c2c(c3ccccc3c1=O)C(=O)c1ccccc1-2 | 0.042 | 0.107 |  | 0.074 | < 0.01 | 0.011 | < 0.01 | < 0.01 | inactive | Active
22 | O=C1c2ccccc2-c2c1c1ccccc1c(=O)n2CCNCCn1c2c(c3ccccc3c1=O)C(=O)c1ccccc1-2 | > 25.1 | > 25.1 | > 25.1 | > 25.1 | > 25.1 | > 25.1 | > 25.1 | > 25.1 |  | 
